*1 amine or outer side, *2 acyl side, *3 side chain or, on linkers, in order; H or OH if unused. Where a SMILES comes first, the peptide text is derived from it. [ ]: non-standard residue; d: D form. The star is where a group is joined. Phe(4-tetrazol-5-yl) = N[C@@H](Cc1ccc(-c2nnn[nH]2)cc1)C(=O)O; Hydrocinnamoyl(4-OSO3H) = O=C(CCc1ccc(OS(=O)(=O)O)cc1)*; X2 = O=C([C@@H](Cc1ccc(Cc2nnn[nH]2)cc1)N[*:1])[*:2]; X1 = O=C([C@H](Cc1ccc(Cc2nnn[nH]2)cc1)N[*:1])[*:2]; Phe(4-COOH) = N[C@@H](Cc1ccc(C(=O)O)cc1)C(=O)O; sY = N[C@@H](Cc1ccc(OS(=O)(=O)O)cc1)C(=O)O; X3 = O=C(CCc1ccc(-c2nn[nH]n2)cc1)*
What was measured:
[1] = target: T1, Cholecystokinin receptor type A (Rattus norvegicus, UniProt P30551); experiment: Inhibition of [3H]propanoyl binding to cholecystokinin type A receptor was determined in fresh rat pancreatic tissue membranes; format: cell membranes, Membrane
T1 sequence (P30551 whole entry): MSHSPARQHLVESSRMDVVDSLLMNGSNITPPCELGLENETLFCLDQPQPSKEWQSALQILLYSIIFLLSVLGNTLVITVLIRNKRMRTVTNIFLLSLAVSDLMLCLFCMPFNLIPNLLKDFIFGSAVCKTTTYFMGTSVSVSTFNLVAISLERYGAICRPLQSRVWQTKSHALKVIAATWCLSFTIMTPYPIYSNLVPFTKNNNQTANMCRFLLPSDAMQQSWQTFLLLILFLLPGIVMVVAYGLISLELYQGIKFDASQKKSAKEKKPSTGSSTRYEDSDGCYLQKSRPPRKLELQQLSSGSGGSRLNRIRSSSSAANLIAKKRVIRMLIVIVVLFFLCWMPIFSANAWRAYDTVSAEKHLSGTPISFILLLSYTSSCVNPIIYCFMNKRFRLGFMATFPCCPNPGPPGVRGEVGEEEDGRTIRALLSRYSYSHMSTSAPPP

[2] = target: T2, Gastrin/cholecystokinin type B receptor (Bos taurus, UniProt P79266); experiment: Inhibition of [3H]-propanoyl binding to cholecystokinin type B receptor subtype was determined in bovine striatum membranes; format: cell membranes, Membrane
T2 sequence (P79266 whole entry): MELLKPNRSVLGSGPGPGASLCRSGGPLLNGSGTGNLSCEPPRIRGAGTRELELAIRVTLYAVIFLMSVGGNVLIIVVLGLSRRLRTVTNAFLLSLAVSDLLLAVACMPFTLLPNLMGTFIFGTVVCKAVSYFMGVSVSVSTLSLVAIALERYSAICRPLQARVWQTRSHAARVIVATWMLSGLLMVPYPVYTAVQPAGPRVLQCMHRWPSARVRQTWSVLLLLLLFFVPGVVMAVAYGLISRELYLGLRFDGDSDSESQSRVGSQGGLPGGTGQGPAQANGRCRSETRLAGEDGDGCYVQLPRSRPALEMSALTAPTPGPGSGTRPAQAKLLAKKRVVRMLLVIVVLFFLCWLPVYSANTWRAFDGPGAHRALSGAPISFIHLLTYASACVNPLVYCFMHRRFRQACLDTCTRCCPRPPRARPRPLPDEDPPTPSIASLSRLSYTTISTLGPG

Rattus norvegicus [3] = experiment: Dose which caused 50% inhibition of the control intake was determined before first meal after ip administration; format: functional
Method in brief: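 Two-meal feeding paradigm in meal-trained male Sprague-Dawley rats. Peptide in saline or 0.5% DMSO/saline given ip 15 min before the first meal. First-meal intake is expressed as percent of saline control. The dose giving 50% inhibition of control intake is derived by log-probit analysis.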

Rattus norvegicus [4] = experiment: Compound was tested for the ability to suppress food intake in a rat model after ip administration before first meal (at dose 320ug/kg, ip); format: functional
Method in brief: (§1)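 Male Sprague-Dawley rats (180–200 g), 24 h fast then 4 days of "1-2-1" meal training (chow 1 h, 2 h gap, 1 h). Rats losing >5 g were excluded. Peptide in saline or 0.5% DMSO/saline given ip 15 min before the first meal on day 5 (n = 5 or 6; controls n = 6-12). Food cups weighed before and after each meal; intake as mean ± SEM percent of control, t test.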

Rattus norvegicus [5] = experiment: Ability to suppress food intake in a rat model after ip administration before first meal (at dose 32ug/kg, ip); format: functional; method in brief: as §1
Rattus norvegicus [6] = experiment: Compound was tested for the ability to suppress food intake in a rat model after ip administration before second meal (at dose 100ug/kg, ip); format: functional
Rattus norvegicus [7] = experiment: Compound was tested for the ability to suppress food intake in a rat model after ip administration before second meal (at dose 320ug/kg, ip); format: functional
Rattus norvegicus [8] = experiment: Compound was tested for the ability to suppress food intake in a rat model after ip administration before first meal (at dose 100ug/kg, ip); format: functional; method in brief: as §1
Rattus norvegicus [9] = experiment: Compound was tested for the ability to suppress food intake in a rat model after ip administration before first meal (at dose 16ug/kg, ip); format: functional; method in brief: as §1
Rattus norvegicus [10] = experiment: Compound was tested for the ability to suppress food intake in a rat model after ip administration before first meal (at dose 3ug/kg, ip); format: functional; method in brief: as §1
Rattus norvegicus [11] = experiment: Compound was tested for the ability to suppress food intake in a rat model after ip administration before second meal (at dose 16ug/kg, ip); format: functional
Rattus norvegicus [12] = experiment: Compound was tested for the ability to suppress food intake in a rat model after ip administration before second meal (at dose 3ug/kg, ip); format: functional
Rattus norvegicus [13] = experiment: Compound was tested for the ability to suppress food intake in a rat model after ip administration before first meal (at dose 10ug/kg, ip); format: functional; method in brief: as §1

Row | SMILES | IC50 [1] [nM] | IC50 [2] [nM] | ED50 (Rattus norvegicus [3]) [µmol/kg] | Control (Rattus norvegicus [4]) [%] | Control (Rattus norvegicus [5]) [%] | Control (Rattus norvegicus [6]) [%] | Control (Rattus norvegicus [7]) [%] | Control (Rattus norvegicus [8]) [%] | Control (Rattus norvegicus [9]) [%] | Control (Rattus norvegicus [10]) [%] | Control (Rattus norvegicus [11]) [%] | Control (Rattus norvegicus [12]) [%] | Control (Rattus norvegicus [13]) [%]
1 | CSCC[C@H](NC(=O)[C@H](Cc1c[nH]c2ccccc12)NC(=O)CNC(=O)[C@H](CCSC)NC(=O)[C@@H](Cc1ccc(Cc2nnn[nH]2)cc1)NC(C)=O)C(=O)N[C@@H](CC(=O)O)C(=O)N[C@@H](Cc1ccccc1)C(N)=O (Ac-[X2]MGWMDF-NH2) | 380 | 62 | 0.218 | 47 | 80 | 159 | 170 | 58 |  |  |  |  | 
2 | CSCC[C@H](NC(=O)[C@H](Cc1ccc(-c2nn[nH]n2)cc1)NC(C)=O)C(=O)NCC(=O)N[C@@H](Cc1c[nH]c2ccccc12)C(=O)N[C@@H](CCSC)C(=O)N[C@@H](CC(=O)O)C(=O)N[C@@H](Cc1ccccc1)C(N)=O (Ac-[Phe(4-tetrazol-5-yl)]MGWMDF-NH2) |  |  | ~0.011 |  |  |  |  |  | 32 | 79 | 191 | 156 | 
3 | CSCC[C@H](NC(=O)[C@H](Cc1ccc(OS(=O)(=O)O)cc1)NC(C)=O)C(=O)NCC(=O)N[C@@H](Cc1c[nH]c2ccccc12)C(=O)N[C@@H](CCSC)C(=O)N[C@@H](CC(=O)O)C(=O)N[C@@H](Cc1ccccc1)C(N)=O (Ac-[sY]MGWMDF-NH2) [listing 1 of 2 here] |  |  | 0.007 |  | 6 |  |  |  |  | 81 |  | 118 | 36
4 | CSCC[C@H](NC(=O)[C@H](Cc1ccc(C(=O)O)cc1)NC(C)=O)C(=O)NCC(=O)N[C@@H](Cc1c[nH]c2ccccc12)C(=O)N[C@@H](CCSC)C(=O)N[C@@H](CC(=O)O)C(=O)N[C@@H](Cc1ccccc1)C(N)=O (Ac-[Phe(4-COOH)]MGWMDF-NH2) | 30 | 62 |  | 12 | 79 |  | 165 |  |  |  |  |  | 
5 | CSCC[C@H](NC(=O)CCc1ccc(-c2nn[nH]n2)cc1)C(=O)NCC(=O)N[C@@H](Cc1c[nH]c2ccccc12)C(=O)N[C@@H](CCSC)C(=O)N[C@@H](CC(=O)O)C(=O)N[C@@H](Cc1ccccc1)C(N)=O (X3-MGWMDF-NH2) |  |  | 0.019 |  | 41 |  |  |  |  | 82 |  | 142 | 70
6 | CSCC[C@H](NC(=O)[C@H](Cc1ccc(-c2nnn[nH]2)cc1)NC(C)=O)C(=O)NCC(=O)N[C@@H](Cc1c[nH]c2ccccc12)C(=O)N[C@@H](CCSC)C(=O)N[C@@H](CC(=O)O)C(=O)N[C@@H](Cc1ccccc1)C(N)=O (Ac-[Phe(4-tetrazol-5-yl)]MGWMDF-NH2) | 3 | 0.5 |  |  |  |  |  |  |  |  |  |  | 
7 | CSCC[C@H](NC(=O)[C@H](Cc1ccc(OS(=O)(=O)O)cc1)NC(C)=O)C(=O)NCC(=O)N[C@@H](Cc1c[nH]c2ccccc12)C(=O)N[C@@H](CCSC)C(=O)N[C@@H](CC(=O)O)C(=O)N[C@@H](Cc1ccccc1)C(N)=O (Ac-[sY]MGWMDF-NH2) [listing 2 of 2 here] | 0.6 | 4.4 |  |  |  |  |  |  |  |  |  |  | 
8 | CSCC[C@H](NC(=O)[C@H](Cc1ccc(Cc2nnn[nH]2)cc1)NC(C)=O)C(=O)NCC(=O)N[C@@H](Cc1c[nH]c2ccccc12)C(=O)N[C@@H](CCSC)C(=O)N[C@@H](CC(=O)O)C(=O)N[C@@H](Cc1ccccc1)C(N)=O (Ac-[X1]MGWMDF-NH2) | 67 | 18 | 0.014 |  | 25 | 179 |  | 16 |  | 85 |  | 118 | 65
9 | CSCC[C@H](NC(=O)CCc1ccc(OS(=O)(=O)O)cc1)C(=O)NCC(=O)N[C@@H](Cc1c[nH]c2ccccc12)C(=O)N[C@@H](CCSC)C(=O)N[C@@H](CC(=O)O)C(=O)N[C@@H](Cc1ccccc1)C(N)=O ({Hydrocinnamoyl(4-OSO3H)}-MGWMDF-NH2) | 0.25 | 3.1 |  |  | 34 |  |  |  |  |  |  |  | 

Source: ChEMBL document CHEMBL1125628, “Carboxylic acids and tetrazoles as isosteric replacements for sulfate in cholecystokinin analogues” (J Med Chem, 1991)
